Experimental data published in ChEMBL document CHEMBL1141192 (J Med Chem, 2005).
In brackets after ≈: the same amount, converted by molar mass.

Tests used:
[1] = test system: Rattus norvegicus; assay: Inhibition of the licking and biting response at 20 mg/kg, po in rat by formalin paw antinociceptive assay; format: functional; conditions: Sprague-Dawley
Procedure, shortened: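 Screening: fasted male SD rats (105–115 g), three per compound, 20 mg/kg po in 0.1% MC 15 min before 2% formalin (50 μL s.c., right hindpaw). Licking/biting scored 5 s per 30 s; percent inhibition reported for 2nd phase (15–30 min); positive control 5 mg/kg po each run.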

[2] = Solubility in water at pH 7.4
[3] = target: Adenosine kinase (Homo sapiens, UniProt P55263); assay: Inhibitory activity against recombinant human adenosine kinase
Sequence of Adenosine kinase (P55263 whole entry): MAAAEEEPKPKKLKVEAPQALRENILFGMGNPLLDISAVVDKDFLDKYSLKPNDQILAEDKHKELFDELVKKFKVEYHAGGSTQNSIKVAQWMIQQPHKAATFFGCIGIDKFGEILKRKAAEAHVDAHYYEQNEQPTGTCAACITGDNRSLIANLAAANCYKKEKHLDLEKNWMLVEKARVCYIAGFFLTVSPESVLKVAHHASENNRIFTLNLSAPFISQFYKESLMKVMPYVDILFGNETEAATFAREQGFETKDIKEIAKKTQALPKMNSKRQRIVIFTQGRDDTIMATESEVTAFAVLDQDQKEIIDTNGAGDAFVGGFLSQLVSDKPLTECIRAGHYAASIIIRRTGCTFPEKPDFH

Row | SMILES | inhibition in vivo at 20 mg/kg [1] | solubility [2] | IC50 [3]
1 | C[C@H]1O[C@@H](n2cc(-c3ccccc3)c3c(NCC(=O)NCC4CC4)ncnc32)[C@H](O)[C@@H]1O | 42% | 12 µg/mL (≈ 27.4 µM) | 6 nM
2 | O=C(CNc1ncnc2c1c(-c1ccccc1)cn2COCCO)NC1CC1 |  | 270 µg/mL (≈ 708 µM) | 1700 nM
3 | C[C@H]1O[C@@H](n2cc(I)c3c(NCC(=O)NC4CC4)ncnc32)[C@H](O)[C@@H]1O |  | 5 µg/mL (≈ 10.6 µM) | 880 nM
4 | CNC(=O)CNc1ncnc2c1c(-c1ccccc1)cn2[C@@H]1O[C@H](C)[C@@H](O)[C@H]1O | 35% | 240 µg/mL (≈ 604 µM) | 0.8 nM
5 | CCONC(=O)CNc1ncnc2c1c(-c1ccccc1)cn2[C@@H]1O[C@H](C)[C@@H](O)[C@H]1O | 0% | 535 µg/mL (≈ 1250 µM) | 5 nM
6 | C[C@H](Nc1ncnc2c1c(-c1ccccc1)cn2[C@@H]1O[C@H](C)[C@@H](O)[C@H]1O)C(=O)NC1CC1 |  | 480 µg/mL (≈ 1100 µM) | 530 nM
7 | CNC(=O)Nc1ncnc2c1c(-c1ccccc1)cn2[C@@H]1O[C@H](C)[C@@H](O)[C@H]1O |  | 32 µg/mL (≈ 83.5 µM) | 27 nM
8 | CCN(CC)CCNC(=O)CNc1ncnc2c1c(-c1ccccc1)cn2[C@@H]1O[C@H](C)[C@@H](O)[C@H]1O | 11% | > 1000 µg/mL | 210 nM
9 | C[C@H]1O[C@@H](n2nc(-c3ccccc3)c3c(NCC(=O)NC4CC4)ncnc32)[C@H](O)[C@@H]1O | 7% | 620 µg/mL (≈ 1460 µM) | 6 nM
10 | C[C@H]1O[C@@H](n2cc(-c3ccccc3)c3c(NCC(=O)Nc4ccc(Cl)cc4)ncnc32)[C@H](O)[C@@H]1O | 62% | < 0.05 µg/mL | 0.2 nM
11 | O=C(CNc1ncnc2c1c(-c1ccccc1)cn2COCCO)Nc1ccc(Cl)cc1 | 31% | < 0.05 µg/mL | 60 nM
12 | CC(C)CNc1ncnc2c1c(-c1ccccc1)cn2[C@@H]1O[C@H](C)[C@@H](O)[C@H]1O |  | 3 µg/mL (≈ 7.84 µM) | 140 nM
13 | COCCCNC(=O)CNc1ncnc2c1c(-c1ccccc1)cn2[C@@H]1O[C@H](C)[C@@H](O)[C@H]1O | 24% |  | 2 nM
14 | CC(C)CNC(=O)CNc1ncnc2c1c(-c1ccccc1)cn2[C@@H]1O[C@H](C)[C@@H](O)[C@H]1O | 16% | 7 µg/mL (≈ 15.9 µM) | 4 nM
15 | C[C@H]1O[C@@H](n2cc(-c3ccccc3)c3c(NCC(=O)NCCN(C)C)ncnc32)[C@H](O)[C@@H]1O |  | > 1000 µg/mL | 300 nM
16 | C[C@H]1O[C@@H](n2cc(-c3ccccc3)c3c(NC4CC4)ncnc32)[C@H](O)[C@@H]1O |  | 36 µg/mL (≈ 98.2 µM) | 380 nM
17 | C[C@H]1O[C@@H](n2cc(-c3ccccc3)c3c(NCC(=O)Nc4ccccc4)ncnc32)[C@H](O)[C@@H]1O | 62% | < 0.05 µg/mL | 0.5 nM
18 | CCNC(=O)CNc1ncnc2c1c(-c1ccccc1)cn2[C@@H]1O[C@H](C)[C@@H](O)[C@H]1O | 52% | 140 µg/mL (≈ 340 µM) | 40 nM
19 | C[C@H]1O[C@@H](n2cc(-c3ccccc3)c3c(NC(=O)C(=O)NC4CC4)ncnc32)[C@H](O)[C@@H]1O | 17% | 17 µg/mL (≈ 38.9 µM) | 1.3 nM
20 | CCCOC(=O)Nc1ncnc2c1c(-c1ccccc1)cn2[C@@H]1O[C@H](C)[C@@H](O)[C@H]1O |  |  | 4 nM
21 | C[C@H]1O[C@@H](n2cc(-c3ccccc3)c3c(Nc4ccccc4)ncnc32)[C@H](O)[C@@H]1O |  | < 0.05 µg/mL | 

Row | SMILES | inhibition in vivo at 20 mg/kg [1] | solubility [2] | IC50 [3]
22 | O=C(CNc1ncnc2c1c(-c1ccccc1)nn2[C@@H]1O[C@H](CO)[C@@H](O)[C@H]1O)Nc1ccccc1 | -10% | 7 µg/mL (≈ 14.7 µM) | 0.9 nM
23 | C[C@H]1O[C@@H](n2cc(-c3ccccc3)c3c(NCC(=O)NC4CCC4)ncnc32)[C@H](O)[C@@H]1O | 60% | 44 µg/mL (≈ 101 µM) | 1.3 nM
24 | C[C@H]1O[C@@H](n2cc(-c3ccccc3)c3c(NCC(=O)NCCCN(C)C)ncnc32)[C@H](O)[C@@H]1O | 22% | > 1000 µg/mL | 145 nM
25 | O=C(CNc1[nH]cnc2ncc(-c3ccccc3)c1-2)NC1CC1 |  |  | > 10000 nM
26 | CC(C)NC(=O)CNc1ncnc2c1c(-c1ccccc1)cn2[C@@H]1O[C@H](C)[C@@H](O)[C@H]1O | 74% | 26 µg/mL (≈ 61.1 µM) | 25 nM
27 | C[C@H]1O[C@@H](n2cc(-c3ccccc3)c3c(NC/C(S)=N\C4CC4)ncnc32)[C@H](O)[C@@H]1O | 22% | 8 µg/mL (≈ 18.2 µM) | 0.5 nM
28 | C[C@H]1O[C@@H](n2cc(-c3ccccc3)c3c(NCC(=O)NC4CCCC4)ncnc32)[C@H](O)[C@@H]1O | 16% | 6 µg/mL (≈ 13.3 µM) | 1 nM
29 | C[C@H]1O[C@@H](n2cc(-c3ccccc3)c3c(NCCC(N)=O)ncnc32)[C@H](O)[C@@H]1O |  |  | 2500 nM
30 | O=C(CNc1ncnc2c1c(-c1ccccc1)nn2[C@@H]1O[C@H](CO)[C@@H](O)[C@H]1O)NC1CC1 | 6% | 370 µg/mL (≈ 840 µM) | 10 nM
31 | CCCNC(=O)CNc1ncnc2c1c(-c1ccccc1)cn2[C@@H]1O[C@H](C)[C@@H](O)[C@H]1O | 41% | 38 µg/mL (≈ 89.3 µM) | 7 nM
32 | C[C@H]1O[C@@H](n2cc(-c3ccccc3)c3c(NCC4CC4)ncnc32)[C@H](O)[C@@H]1O |  | 0.1 µg/mL (≈ 0.263 µM) | 45 nM
33 | C[C@H]1O[C@@H](n2cc(-c3ccccc3)c3c(NCC(N)=O)ncnc32)[C@H](O)[C@@H]1O |  | 750 µg/mL (≈ 1960 µM) | 2 nM
34 | C[C@H]1O[C@@H](n2cc(-c3ccccc3)c3c(NCC(=O)N(C)C4CC4)ncnc32)[C@H](O)[C@@H]1O |  | 105 µg/mL (≈ 240 µM) | 460 nM
35 | O=C(CNc1ncnc2c1c(-c1ccccc1)cn2[C@@H]1OC[C@@H](O)[C@H]1O)Nc1ccccc1 | 37% |  | 0.6 nM
36 | COCCNC(=O)CNc1ncnc2c1c(-c1ccccc1)cn2[C@@H]1O[C@H](C)[C@@H](O)[C@H]1O | 44% | 230 µg/mL (≈ 521 µM) | 38 nM
37 | C[C@@H](Nc1ncnc2c1c(-c1ccccc1)cn2[C@@H]1O[C@H](C)[C@@H](O)[C@H]1O)C(=O)NC1CC1 |  |  | 2500 nM
38 | O=C(CNc1ncnc2c1c(-c1ccccc1)cn2[C@@H]1OC[C@@H](O)[C@H]1O)NC1CC1 | 17% | 280 µg/mL (≈ 684 µM) | 20 nM
39 | O=C(CNc1ncnc2c1c(-c1ccccc1)cn2[C@@H]1O[C@H](CO)[C@@H](O)[C@H]1O)NC1CC1 | 21% | 76 µg/mL (≈ 173 µM) | 3 nM
40 | C[C@H]1O[C@@H](n2cc(-c3ccccc3)c3c(NCC(=O)NCCCO)ncnc32)[C@H](O)[C@@H]1O | 4% | 650 µg/mL (≈ 1470 µM) | 16 nM
41 | CCCNc1ncnc2c1c(-c1ccccc1)cn2[C@@H]1O[C@H](C)[C@@H](O)[C@H]1O |  | 16 µg/mL (≈ 43.4 µM) | 100 nM
42 | C[C@H]1O[C@@H](n2cc(-c3ccccc3)c3c(Nc4ccc(F)cc4)ncnc32)[C@H](O)[C@@H]1O |  | < 0.05 µg/mL | 
